The text below walks through data of ChEMBL document CHEMBL1131164, “Potent cyano and carboxamido side-chain analogues of 1', 1'-dimethyl-delta8-tetrahydrocannabinol” (J Med Chem, 1998).

Test [1] concerns the target Cannabinoid receptor 1 (Homo sapiens, UniProt P21554). Briefly: Evaluated for its binding affinity towards Cannabinoid receptor 1 (CB1).
The species named for test [2] is Mus musculus. Briefly: Tested for the concentration for antinociception as measured by the tail-flick response (TF). In kind it is functional.
For test [3], the species on record is Mus musculus. In words: Tested for the concentration for the inhibition of spontaneous activity (SA). In kind it is functional.
The species entered for test [4] is Mus musculus. In words: Tested for the concentration that shows hypothermia as changes in rectal temperature (RT). In kind it is functional.
For test [5], the species on record is Mus musculus. In words: Tested for the concentration that shows ring immobility (RI). In kind it is functional.
For test [6], the system named is Mus musculus. In words: The compound was tested for the concentration for the inhibition of spontaneous activity (SA) at a dose of 100 mg/kg. The test is classed as functional. Put shortly:
(§1)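 Mice, single intravenous tail-vein dose in ethanol:emulphor:saline 1:1:18 at 0.1 mL/10 g. Several measures were taken in the same mouse. SA is % of control activity, and TF is %MPE with a 10-s maximum latency. Effect is expressed as percent of the Δ9-THC maximum (90% for SA, 100% for TF).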

The test system of test [7] is Mus musculus. In words: The compound was tested for the concentration for antinociception as measured by the tail-flick response (TF) at a dose of 60 mg/kg. The test is classed as functional. The method in brief: as §1
For test [8], the system named is Mus musculus. Briefly: The compound was tested for the concentration for the inhibition of spontaneous activity (SA) at a dose of 30 mg/kg. The test is classed as functional. The method in brief: as §1
Test [9] relates to Mus musculus. Briefly: The compound was tested for the concentration for antinociception as measured by the tail-flick response (TF) at a dose of 30 mg/kg. In kind it is functional. The method in brief:
as §1

Test [10] concerns Mus musculus. In words: The compound was tested for the concentration that shows hypothermia as changes in rectal temperature (RT) at a dose of 30 mg/kg. In kind it is functional. The method in brief:
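Mice, single intravenous tail-vein dose in ethanol:emulphor:saline 1:1:18 at 0.1 mL/10 g. Rectal temperature change (Δ°C) was measured in the same mouse as the other behavioural measures.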

Sequence of Cannabinoid receptor 1 (P21554 whole entry): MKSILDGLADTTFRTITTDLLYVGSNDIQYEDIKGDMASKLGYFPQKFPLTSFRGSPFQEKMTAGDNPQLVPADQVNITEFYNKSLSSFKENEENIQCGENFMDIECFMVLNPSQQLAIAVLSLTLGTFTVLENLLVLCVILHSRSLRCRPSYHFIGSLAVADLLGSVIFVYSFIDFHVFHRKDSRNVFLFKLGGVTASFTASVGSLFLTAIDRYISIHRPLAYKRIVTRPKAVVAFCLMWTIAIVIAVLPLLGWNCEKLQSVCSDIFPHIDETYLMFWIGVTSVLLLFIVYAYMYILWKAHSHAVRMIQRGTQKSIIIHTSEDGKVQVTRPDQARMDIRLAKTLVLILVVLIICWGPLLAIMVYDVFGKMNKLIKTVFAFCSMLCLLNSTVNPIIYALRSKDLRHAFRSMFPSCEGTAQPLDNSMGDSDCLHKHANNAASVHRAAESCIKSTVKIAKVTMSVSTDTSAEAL

A word on the Ki: it is the dissociation constant of the complex between target and ligand, obtained from inhibition or displacement. For orientation: ED50 means the dose at which the effect has come halfway, by size or by number of responders. In test [1], `CC1=CC[C@@H]2[C@@H](C1)c1c(O)cc(C(C)(C)CCCCC(=O)Nc3ccc(S(N)(=O)=O)cc3)cc1OC2(C)C` had a Ki of 19 nM. In addition, the ED50 was determined as 3.2 mg/kg in test [2], 2.03 mg/kg in [3] and 1.7 mg/kg in test [4].
The molecule `CC1=CC[C@@H]2[C@@H](C1)c1c(O)cc(C(C)(C)CCCC(O)C#N)cc1OC2(C)C` (stereo not given in full) displayed an inhibition constant Ki in test [1] of 13 nM. Further, the ED50 in [2] was 0.11 mg/kg; in test [3], 0.52 mg/kg; in test [4], 1.5 mg/kg; in test [5], 1.07 mg/kg.
`CCN(CC)C(=O)CCCCC(C)(C)c1cc(O)c2c(c1)OC(C)(C)[C@@H]1CC=C(C)C[C@@H]21`: the Ki in [1] was determined as 13 nM. Moreover, the ED50 was 0.1 mg/kg in [2], 0.09 mg/kg in test [3] and 0.4 mg/kg in test [4].
The term inhibition in vivo denotes the relative decrease from the control value, in per cent. Turning to `CC1=CC[C@@H]2[C@@H](C1)c1c(O)cc(C(C)(C)CCCCC(=O)NCCc3ccc(S(N)(=O)=O)cc3)cc1OC2(C)C`, the Ki in test [1] is 29 nM. Further, in test [6], the inhibition in vivo at 100 mg/kg stood at 60%. Further, the ED50 in test [2], in test [4] and in [5] was above 100 mg/kg throughout.
In turn, `CC1=CC[C@@H]2[C@@H](C1)c1c(O)cc(C(C)(C)CCCCC(=O)NCc3ccc(S(N)(=O)=O)cc3)cc1OC2(C)C` yielded a Ki in [1] of 60 nM. Also, the inhibition in vivo at 60 mg/kg in test [7] is 60%. Also, the figures for the ED50 in test [3] and in test [4] were 31 mg/kg and 37 mg/kg, respectively.
Molecule `CC1=CC[C@@H]2[C@@H](C1)c1c(O)cc(C(C)(C)CCCCC(C#N)c3ccccc3)cc1OC2(C)C` (stereo not given in full) came in with a Ki in test [1] of 9.2 nM. For the same molecule, the ED50 was 1.4 mg/kg in test [2], 6.51 mg/kg in test [3], 4.2 mg/kg in test [4] and 5.05 mg/kg in test [5].
In test [1], `CC1=CC[C@@H]2[C@@H](C1)c1c(O)cc(C(C)(C)CCCCC(=O)Nc3ccc(Cl)cc3Cl)cc1OC2(C)C` showed a Ki of 18 nM. The inhibition in vivo at 30 mg/kg in test [8] was found to be 27%. Further, the ED50 turned out to be 14 mg/kg in test [2] and 3.7 mg/kg in test [4].
Regarding `CC1=CC[C@@H]2[C@@H](C1)c1c(O)cc(C(C)(C)CCCCC#N)cc1OC2(C)C`, the Ki in test [1] was found to be 0.36 nM. The ED50 in test [2] was found to be 0.0047 mg/kg; in test [3] it was 0.007 mg/kg; in test [4], 0.19 mg/kg; in test [5], 0.095 mg/kg.
`CC1=CC[C@@H]2[C@@H](C1)c1c(O)cc(C(C)(C)CCCCC(=O)NN3CCCCC3)cc1OC2(C)C` returned a Ki in test [1] of 1.2 nM. Also, the ED50 in test [2] came out at 0.16 mg/kg; in test [3] it was 0.04 mg/kg; in [4], 0.17 mg/kg.
In test [1], `CC1=CC[C@@H]2[C@@H](C1)c1c(O)cc(C(C)(C)CCCCC(=O)Nc3ccc(Cl)cc3)cc1OC2(C)C` displayed a Ki of 187 nM. In addition, the inhibition in vivo at 30 mg/kg in test [9] was 15%; in test [8] it was 39%; in [10] it was -1.6%.
Turning to `CC1=CC[C@@H]2[C@@H](C1)c1c(O)cc(C(C)(C)CCCCC(=O)N(C)C)cc1OC2(C)C`, in [1], the Ki came out at 0.86 nM. Besides, the ED50 in test [2] came out at 0.031 mg/kg; in [3] it was 0.0015 mg/kg; in test [4], 0.12 mg/kg.
In [1], `CC1=CC[C@@H]2[C@@H](C1)c1c(O)cc(C(C)(C)CCCCCC#N)cc1OC2(C)C` gave a Ki of 0.6 nM. For the same molecule, the figures for the ED50 in [2], in [3] and in test [4] were 0.01 mg/kg, 0.006 mg/kg and 0.005 mg/kg, respectively.
`CC1=CC[C@@H]2[C@@H](C1)c1c(O)cc(C(C)(C)CCCCOc3ccc(C#N)cc3)cc1OC2(C)C` yielded a Ki in test [1] of 3 nM. Also, the ED50 is 1.15 mg/kg in test [2], 0.1 mg/kg in [3] and 4.24 mg/kg in test [4].
`CCCCCCC(C)(C)c1cc(O)c2c(c1)OC(C)(C)[C@@H]1CC=C(C)C[C@@H]21`: in [1], the Ki is 0.77 nM. Also, the ED50 worked out at 0.04 mg/kg in test [2], 0.07 mg/kg in test [3], 0.04 mg/kg in [4] and 0.05 mg/kg in test [5].
In the case of `CCCCCc1cc(O)c2c(c1)OC(C)(C)[C@@H]1CCC(C)=C[C@@H]21` [DRONABINOL], the ED50 amounted to 1.4 mg/kg in [2], 1 mg/kg in [3], 1.4 mg/kg in test [4] and 1.5 mg/kg in [5].
